# Species: Mus musculus
# Assay: Inhibition of nitric oxide (NO) production induced by interferon-gamma (IFN-gamma) in mouse macrophages; call rule not given here
# Type: functional
# Outline: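 Primary peritoneal macrophages from female CD-1 mice (5–10 weeks), harvested four days after i.p. injection of 4% thioglycollate broth. Seeded at 2 × 10^5 cells/well and incubated 48 h with 20 ng/mL recombinant mouse IFN-γ plus compound in DMSO (final ≤0.1%), with DMSO controls. Nitrite in supernatant measured by Griess reaction at 550 nm in triplicate against sodium nitrite standard curve. IC50 is the average of two experiments.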
row,SMILES,IC50
1,COC(=O)[C@]12CCC(C)(C)CC1C1=CC(=O)[C@@H]3[C@@]4(C)C=CC(=O)C(C)(C)[C@@H]4CC[C@@]3(C)[C@]1(C)CC2 (stereo partly specified),2800 nM
2,COC(=O)[C@]12CCC(C)(C)CC1C1C(=O)C[C@@H]3[C@@]4(C)C=CC(=O)C(C)(C)[C@@H]4CC[C@@]3(C)[C@]1(C)CC2 (stereo partly specified),14000 nM
3,CC1(C)CC[C@]2(C=O)CC[C@]3(C)C(=CC(=O)[C@@H]4[C@@]5(C)C=CC(=O)C(C)(C)[C@@H]5CC[C@]43C)C2C1 (stereo partly specified),3800 nM
4,COC(=O)[C@]12CC[C@@H](C)[C@H](C)C1C1=CC(=O)[C@@H]3[C@@]4(C)C=CC(=O)C(C)(C)[C@@H]4CC[C@@]3(C)[C@]1(C)CC2 (stereo partly specified),8900 nM
5,CC1(C)CC[C@]2(CO)CC[C@]3(C)C(=CC(=O)[C@@H]4[C@@]5(C)C=CC(=O)C(C)(C)[C@@H]5CC[C@]43C)C2C1 (stereo partly specified),3000 nM
6,COC(=O)[C@]12CCC(C)(C)CC1C1=CC[C@@H]3[C@@]4(C)C=CC(=O)C(C)(C)[C@@H]4CC[C@@]3(C)[C@]1(C)CC2 (stereo partly specified),31000 nM
7,CC(=O)OC[C@]12CCC(C)(C)CC1C1=CC(=O)[C@@H]3[C@@]4(C)C=CC(=O)C(C)(C)[C@@H]4CC[C@@]3(C)[C@]1(C)CC2 (stereo partly specified),> 40000 nM

# Second part, the molecule after the results:
row,IC50,SMILES
1,700 nM,COC(=O)[C@]12CCC(C)(C)CC1C1C(=O)C=C3[C@@]4(C)C=CC(=O)C(C)(C)[C@@H]4CC[C@@]3(C)[C@]1(C)CC2 (stereo partly specified)
2,100 nM,COC(=O)[C@]12CCC(C)(C)CC1C1C(=O)C=C3[C@@]4(C)C=C(C=O)C(=O)C(C)(C)[C@@H]4CC[C@@]3(C)[C@]1(C)CC2 (stereo partly specified)
3,800 nM,C[C@@H]1CC[C@]2(C(=O)O)CC[C@]3(C)C(=CC(=O)[C@@H]4[C@@]5(C)C=C(C#N)C(=O)C(C)(C)[C@@H]5CC[C@]43C)C2[C@H]1C (stereo partly specified)
4,100 nM,COC(=O)[C@]12CC[C@@H](C)[C@H](C)C1C1=CC(=O)[C@@H]3[C@@]4(C)C=C(C#N)C(=O)C(C)(C)[C@@H]4CC[C@@]3(C)[C@]1(C)CC2 (stereo partly specified)
5,1100 nM,CC1(C)CC[C@]2(C(=O)O)CC[C@]3(C)C(=CC(=O)[C@@H]4[C@@]5(C)C=CC(=O)C(C)(C)[C@@H]5CC[C@]43C)C2C1 (stereo partly specified)
6,100 nM,COC(=O)[C@]12CCC(C)(C)CC1C1C(=O)C=C3[C@@]4(C)C=C(C(N)=O)C(=O)C(C)(C)[C@@H]4CC[C@@]3(C)[C@]1(C)CC2 (stereo partly specified)

# Species: Mus musculus
# Assay: Evaluated for the inhibitory activity of (Nitric Oxide)NO production induced by interferon-gamma (IFN-gamma) in mouse macrophages(toxic to cells above 1 uM and is not active below 1 uM); Toxic
# Type: functional, cell-based
row,SMILES,IC50
1,COC(=O)[C@]12CCC(C)(C)CC1C1=CC[C@@H]3[C@@]4(C)C=C(C=O)C(=O)C(C)(C)[C@@H]4CC[C@@]3(C)[C@]1(C)CC2 (stereo partly specified),Toxic

# Species: Mus musculus
# Assay: Evaluated for the inhibitory activity of (Nitric Oxide)NO production induced by interferon-gamma (IFN-gamma) in mouse macrophages( toxic to cells above 1 uM and is not active below 1 uM); Toxic
# Type: functional, cell-based
row,SMILES,IC50
1,C[C@@H]1CC[C@]2(C(=O)O)CC[C@]3(C)C(=CC[C@@H]4[C@@]5(C)CC[C@H](O)C(C)(C)[C@@H]5CC[C@]43C)C2[C@H]1C (stereo partly specified),Toxic
2,COC(=O)C1=C[C@]2(C)C3=CC(=O)C4C5CC(C)(C)CC[C@]5(C(=O)OC)CC[C@@]4(C)[C@]3(C)CC[C@H]2C(C)(C)C1=O (stereo partly specified),Toxic

# Reference: ChEMBL document CHEMBL1133509, “Synthetic oleanane and ursane triterpenoids with modified rings A and C: a series of highly active inhibitors of nitric oxide production in mouse macrophages” (J Med Chem, 2000)
